# Sampled rows, rich in hits. Any-hit rate of the full collection: about 3.7%.
# Yeast life ext: extends the lifespan of yeast. actives 0.68% (n = 130,000). S. cerevisiae growth with nicotinamide, OD615; deaD strain in restrictive glucose medium. inhibition of the nicotinamide effect, % at 10 µM;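 active = inhibition above a set limit, placed 3 SD over the median of all compounds, cut at about 26% in these data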;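 also: 0% = nicotinamide-treated wells and 100% = cells grown without nicotinamide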
#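 Test system: DeaD-strain S. cerevisiae / Buffer or medium: restrictive glucose medium / Also added: nicotinamide 1.5 mM / Doses: one concentration, 10 µM, DMSO 0.25% / Schedule: 48 h at 30 °C / Signal: OD615 measurement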
# HMGR II inh: blocks class II HMG-CoA reductase of Enterococcus faecalis | purified E. faecalis HMGR, NADPH absorbance 340 nm kinetic | inhibition, % at 10 µM | actives 0.41% (n = 190,000) | AID 1066;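 active = inhibition above a set limit, the median over all tested compounds plus 3 SD, cut at about 9.5% in these data; inconclusive = no clear call, values can overlap the other calls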;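 also: enzyme runs in reverse so mevalonate oxidation gives rising NADPH absorbance; 0% = complete reaction with DMSO and 100% = background rate lacking mevalonate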
# RAM inhibit: inhibitors of the yeast RAM network; S. cerevisiae dse1pr::URA3 reporter, 5-FOA growth OD615, 2 d; analog-sensitive cbk1-as2 kinase mutant strain; inhibition, % at 50 µM; AID 868; actives 1.8% (n = 190,000);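 active = inhibition above a set limit, 3 SD over mean compound inhibition, cut at about 8.4% in these data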;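 also: 0% = DMSO-only wells with no growth and 100% = 10 µM 1-NA-PP1 full growth; inhibition rescues growth on 5-FOA so higher OD means more RAM inhibition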
# Yeast growth inh: reduces growth of yeast BB579 in restrictive medium | actives 0.51% (n = 140,000) | inhibition, % at 10 µM | S. cerevisiae BB579 growth, OD615, 48 h | AID 804;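 active = inhibition above a set limit, 3 SD over the mean compound inhibition, cut at about 44% in these data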
#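 Assay system: S. cerevisiae DeaD strain BB579 yeast. Medium: CSMM-D restrictive synthetic medium containing dextrose (glucose). Times: 4 h cell preincubation, 48 h compound exposure, 30 °C humidified. Signal: OD615 turbidity measurement. Benchmarks: positive control amphotericin B 10 µg/mL.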
# INS promoter inh: TRM-6 insulin promoter activity inhibition; TRM-6 cells, insulin promoter-eGFP reporter, imaging; reporter expression induced with tamoxifen; inhibition, % at 2 µM; actives 0.9% (n = 130,000); AID 1273;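 active = inhibition above the mean plus 3 SD, with well images judged a real hit on visual review, cut at about 60% in these data, passing the limit was not always enough; inconclusive = inhibition over the cutoff but images rejected on review; inactive = inhibition not above the cutoff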
# The depositor's hits bear a star; ? = inconclusive; nt = no result given.
SMILES,Yeast life ext,HMGR II inh,RAM inhibit,Yeast growth inh,INS promoter inh
NS(=O)(=O)c1ccc(NC(=S)Nc2ccn(Cc3cccc4ccccc34)n2)cc1,nt,-1.4,9.3*,nt,nt
CCOc1cc(NC(=S)NCCc2ccccc2)c(OCC)cc1NC(C)=O,nt,-0.8,4.2,nt,0.0
CCOC(=O)c1c(C)[nH]c(C(C)=O)c1C,-13.4,-1.4,-0.2,-65.8,nt
O=C1C2C(c3ccccc3)C=CC(c3ccccc3)C2C(=O)N1c1ccccn1 (stereo not given),30.1*,-3.1,0.2,-56.5,35.7
CCc1cc(-c2n[nH]c(C)c2Oc2ccc(C(C)C)cc2)c(O)cc1O,-14.1,-5.3,-0.4,89.8*,13.8
CCCNC(=O)NCCC12CC3CC(CC(C3)C1)C2,nt,-11.5,0.5,nt,47.1
CC(Nc1ccc(Br)cn1)c1cc(Cl)ccc1O (stereo not given),3.3,0.6,0.8,60.5*,28.6
COc1cccc(NC(=O)c2ccc3snnc3c2)c1,nt,17.3*,1.1,-31.3,-81.0
COc1cc(/C=C/C(=O)OCC(=O)Nc2cc(C(F)(F)F)ccc2N2CCOCC2)ccc1O,-2.1,-2.9,6.5,-29.4,-50.0
COc1cccc(/C=N/N2CCN(C)CC2)c1,5.9,-5.8,0.3,-24.9,72.7*
COc1ccccc1N(CC(=O)NCCSc1ccc(Cl)cc1)S(C)(=O)=O,nt,4.2,5.3,nt,-35.3
N#Cc1nc(-c2ccc(OCc3ccccc3)cc2)oc1NCc1cccnc1,-23.1,-2.2,7.1,-48.0,-42.9
CN(C)c1ccc(-c2noc(C3CCN(S(=O)(=O)c4cccc(C(=O)O)c4)CC3)n2)cc1,-1.8,-0.9,9.8*,-51.2,2.9
COc1ccc(-c2nc3ccccc3s2)cc1O,-25.4,-5.9,1.1,-46.3,85.7*
CCNC(=S)N/N=C/c1cccc(/C=N/NC(=S)NCC)c1,nt,-5.6,10.0*,nt,nt
COc1ccc(C2Nc3ccccc3C(=O)N2NS(=O)(=O)c2ccc(C)cc2)cc1 (stereo not given),nt,12.8*,2.9,nt,-16.7
O=C(Nc1ccccc1-c1nc2ccccc2[nH]1)c1sc2ccccc2c1Cl,2.4,-7.4,2.6,-40.1,-36.0
C=CCn1c(SCC(=O)NC(=O)c2cccc([N+](=O)[O-])c2)nnc1-c1ccccc1,1.7,-0.5,3.7,-14.6,-7.7
Cc1cccc(C2Nc3ccccc3C(=O)N2c2ccc(F)cc2)n1 (stereo not given),nt,9.8*,-0.1,-31.8,14.3
COc1ccc(C(=O)OCC2CC(c3ccccc3)=NO2)cc1OC (stereo not given),nt,0.8,3.5,nt,26.3
N#CC1(C#N)CC(C=O)=C(N)C1(C#N)CC(=O)C12CC3CC(CC(C3)C1)C2 (stereo not given),3.8,-4.7,0.0,-35.3,-20.0
CCOc1ccc(/C=C/C(=O)c2cc(Br)ccc(=O)c2O)cc1,3.7,-0.5,4.6,92.5*,nt
O=C(CSc1nc2ccccc2s1)N/N=C/c1ccc(C(=O)O)cc1,nt,0.3,10.1*,nt,-161.1
CSc1ccc(S(=O)(=O)NCc2ccc(Cl)cc2Cl)cc1,87.6*,-0.7,1.8,-70.1,48.3
CCOC(=O)/C(=C\Nc1ccccc1C(F)(F)F)Sc1ncc(C(F)(F)F)cc1Cl,11.2,0.7,10.0*,-33.2,nt
SMILES,Yeast life ext,HMGR II inh,RAM inhibit,Yeast growth inh,INS promoter inh
COc1cccc(NC(=O)c2ccncc2)c1,-20.2,1.2,-0.4,10.8,41.9
NNc1ncnc2scc(-c3ccc(Cl)cc3)c12,4.2,-0.5,0.3,-21.7,nt
CSc1nsc2nc(=O)c(/C=C3\C(C)=Nc4ccc(C)cc43)c(N)n12,nt,-2.4,9.3*,nt,-6.7
O=C(c1ccccc1)N1CCC(c2nc(-c3ccc(S(=O)(=O)N4CCOCC4)cc3)no2)CC1,-11.2,4.7,-0.2,-64.6,-13.9
Cc1cc(C)n(-c2nc3c(c(=O)n(C)c(=O)n3C)n2CC(O)COc2ccccc2C)n1 (stereo not given),nt,nt,nt,nt,76.9*
O=Cc1ccccc1OS(=O)(=O)c1ccccc1,49.5*,-1.7,-1.4,-24.2,35.7
O=C(CSc1nc(O)cc(=O)n1-c1ccccc1)Nc1ccc(Br)cn1,nt,2.8,1.1,nt,nt
CCOC(=O)c1nn(-c2ccc(F)cc2)c2nc(-c3ccccc3)c(C#N)c(=O)n12,27.2*,-2.6,8.2,-37.8,-7.7
COCCNC(=O)C(c1ccc(C)o1)N(Cc1ccc(OC)cc1)C(=O)Cn1nnc2ccccc21 (stereo not given),-0.4,-1.7,10.5*,-48.4,5.3
COC(=O)c1ccc(C(=O)OC)c(NC(=O)CSCc2ccccc2Br)c1,-7.6,-0.1,10.9*,-14.4,33.3
O=C(O)CCNC(=O)/C(=C/C=C/c1ccccc1)NC(=O)c1ccccc1,nt,-5.4,1.6,nt,nt
CC(=O)C(Cc1cnc(Cl)s1)(Cc1cnc(Cl)s1)C(C)=O,5.3,-1.8,-0.3,-41.4,30.0
CC(Cl)C(=O)NC(=O)NC12CC3CC(CC(C3)C1)C2 (stereo not given),21.7,-2.8,1.1,-19.2,nt
CC1CCCC(NC(=O)CN(C)S(=O)(=O)c2cnc[nH]2)C1C (stereo not given),nt,13.5*,2.5,nt,-14.3
Cc1ccccc1C(=O)NNC(=O)CCC(=O)Nc1cccc(Cl)c1C,-5.8,4.4,1.8,-18.2,-37.0
CN(Cc1c(O)ccc2c1oc(=O)c1ccccc12)C1CCCCC1,46.2*,-1.6,-0.8,-23.3,nt
CC(OC(=O)/C=C/c1ccco1)C(=O)Nc1cccc([N+](=O)[O-])c1 (stereo not given),5.2,-3.8,9.0*,-19.7,nt
Cc1ccc(NC(=O)CSc2ccc3nnc(CCNC(=O)c4ccccc4)n3n2)c(C)c1,0.4,-0.1,0.0,-13.7,nt
Cc1nc(SCC(=O)NNC(=O)c2cccs2)[nH]c(=O)c1C,nt,-1.9,1.2,nt,25.0
CCOc1ccc(N2C(=O)/C(=C/c3cccs3)N(C)C2=S)cc1,-1.3,-0.9,1.2,-26.6,0.0
COc1ccc(NS(=O)(=O)c2ccc(NC(=O)c3cnn4c(C(F)F)cc(-c5ccc(C)cc5)nc34)cc2)cc1,8.4,-6.6,7.4,-92.3,-2.7
O=C1C2=C(C(c3ccccc3)=NCCN2)C(c2cccc([N+](=O)[O-])c2)N1c1ccccc1 (stereo not given),nt,-2.0,-0.3,nt,nt
Cc1ccccc1OCC(O)Cn1c(NCCN(C)C)nc2c1c(=O)n(C)c(=O)n2C (stereo not given),-13.4,-11.7,1.0,-26.1,nt
CCC1=NN(C(=O)Cc2ccc(OC)c(OC)c2)C(O)(C(F)(F)F)C1 (stereo not given),-13.2,-7.0,-1.6,-11.4,22.6
CC(C)OC(=O)CSc1nc2c(c(C3CC=CCC3)c1C#N)CCC2 (stereo not given),-7.9,5.8,10.7*,-22.7,16.1
Cc1nn2c(-c3ccccc3)nnc2c2ccccc12,-29.4,2.4,0.0,19.7,-450.0
O=c1c2cc(NC(=S)N3CCC(N4CCCCC4)CC3)ccc2nc2n1CCCCC2,nt,-9.0,2.1,nt,-90.9
OCCCNc1nc(-c2ccc(Cl)cc2)nnc1-c1ccc(Br)cc1,-1.8,-3.1,1.2,-35.5,-15.4
COc1cc(-c2nnc(SCC(=O)c3ccc(C)cc3)o2)cc(OC)c1OC,-6.8,-4.1,1.3,-8.1,-12.5
